# Reference: ChEMBL document CHEMBL3120115, “Synthesis and biological evaluation of 2-oxonicotinonitriles and 2-oxonicotinonitrile based nucleoside analogues” (Eur J Med Chem, 2014)
# Columns and labels:
# [1] = Selectivity index, ratio of CC50 for cytotoxicity to EC50 for Influenza A virus H3N2; type: toxicity; settings: read-out: Ratio CC50/EC50
# Summary of the method: (§1)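 CC50 is the concentration at which 50% of cells die, and EC50 is the concentration inhibiting 50% of viral infection. SI is calculated as the CC50/EC50 ratio.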
# [2] = Selectivity index, ratio of CC50 for cytotoxicity to EC50 for Influenza A virus H1N1; type: toxicity; settings: read-out: Ratio CC50/EC50; summary of the method: as §1
# [3] = tested on: SARS-CoV; test: Antiviral activity against SARS coronavirus by visual/neutral red test; type: functional, organism-based; settings: Severe acute respiratory syndrome-related coronavirus
# [4] = tested on: Influenza A virus; test: Antiviral activity against Influenza A virus H3N2 by cytopathy assay; type: functional, organism-based
# [5] = tested on: Human alphaherpesvirus 2; test: Antiviral activity against HSV2 assessed as inhibition of viral infection; type: functional, organism-based
# [6] = tested on: Influenza A virus; test: Antiviral activity against Influenza A virus H1N1 by cytopathy assay; type: functional, organism-based
# [7] = tested on: Hepatitis B virus; test: Antiviral activity against Hepatitis B virus assessed as inhibition of viral infection by DNA virion assay; type: functional, organism-based
# [8] = tested on: Influenza A virus; test: Antiviral activity against Influenza A virus H5N1 by cytopathy assay; type: functional, organism-based
# [9] = tested on: Influenza B virus; test: Antiviral activity against Influenza B virus by cytopathy assay; type: functional, organism-based
# [10] = tested on: Human alphaherpesvirus 1; test: Antiviral activity against HSV1 assessed as inhibition of viral infection; type: functional, organism-based
# [11] = Selectivity index, ratio of CC50 for cytotoxicity to EC50 for HSV2; type: toxicity; settings: read-out: Ratio CC50/EC50; summary of the method: as §1
# [12] = tested on: Hepatitis C virus; test: Antiviral activity against Hepatitis C virus assessed as inhibition of viral infection by RNA replicon assay; type: functional, organism-based, Hepacivirus hominis
# [13] = tested on: West Nile virus; test: Antiviral activity against West Nile virus by visual/neutral red test; type: functional, organism-based
# [14] = Selectivity index, ratio of CC50 for cytotoxicity to EC50 for HSV1; type: toxicity; settings: read-out: Ratio CC50/EC50; summary of the method: as §1
# [15] = tested on: Escherichia coli; test: Antimicrobial activity against Escherichia coli at 250 ug/disc after 48 hrs by well diffusion method; type: functional; settings: read-out: DIZ
# Summary of the method: (§2)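 Well diffusion assay. Bacteria were grown on nutrient agar and fungi on Czapek's-Dox agar; spores were inoculated into sterilized medium, dispersed and poured into plates. Compounds were dissolved in DMF at 250 mg/mL and loaded into 1 cm wells. Plates stood 24 h refrigerated for diffusion, then were incubated at 35 °C for 48 h (bacteria) or 28 °C for 5-7 days (fungi). Inhibition zone diameter was read in mm. DMF-only wells served as negative control.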
# [16] = Selectivity index, ratio of CC50 for cytotoxicity to EC50 for Influenza B virus; type: toxicity; settings: read-out: Ratio CC50/EC50; summary of the method: as §1
# [17] = tested on: Aspergillus viridinutans; test: Antimicrobial activity against Aspergillus viridinutans at 250 ug/disc after 5 to 7 days by well diffusion method; type: functional; settings: read-out: DIZ; summary of the method: as §2
# [18] = Selectivity index, ratio of CC50 for cytotoxicity to EC50 for Influenza A virus H5N1; type: toxicity; settings: read-out: Ratio CC50/EC50; summary of the method: as §1
# [19] = tested on: Bacillus subtilis; test: Antimicrobial activity against Bacillus subtilis at 250 ug/disc after 48 hrs by well diffusion method; type: functional; settings: read-out: DIZ; summary of the method: as §2
# [20] = tested on: Aspergillus niger; test: Antimicrobial activity against Aspergillus niger at 250 ug/disc after 5 to 7 days by well diffusion method; type: functional; settings: read-out: DIZ; summary of the method: as §2
smiles,measurement,setting,value
N#Cc1c(-c2cccs2)cc(-c2cccs2)nc1O,selectivity ratio,[1],> 4.2
same,selectivity ratio,[2],> 3.1
same,EC50,[3],> 100 µM
same,EC50,[4],16 µM
same,EC50,[5],> 12 µM
same,EC50,[6],32 µM
same,EC50,[7],> 100 µM
same,EC50,[8],> 100 µM
same,EC50,[9],> 100 µM
same,EC50,[10],> 12 µM
same,selectivity ratio,[11],< 4.8
same,EC50,[12],> 100 µM
same,EC50,[13],> 4.6 µM
same,selectivity ratio,[14],< 4.7
CC(=O)OC[C@H]1O[C@@H](n2c(-c3cccs3)cc(-c3ccc(C(C)C)cc3)c(C#N)c2=O)[C@H](OC(C)=O)[C@@H](OC(C)=O)[C@@H]1OC(C)=O,selectivity ratio,[1],> 3
same,zone of inhibition at 250 µg/disc,[15],0 mm
same,EC50,[3],> 100 µM
same,selectivity ratio,[16],> 2.2
same,EC50,[4],33 µM
same,EC50,[5],60.3 µM
same,EC50,[7],> 100 µM
same,EC50,[8],32 µM
same,EC50,[9],40 µM
same,zone of inhibition at 250 µg/disc,[17],7 mm
same,EC50,[10],67.2 µM
same,selectivity ratio,[11],> 4.9
same,EC50,[12],> 100 µM
same,selectivity ratio,[18],1
same,EC50,[13],> 4.7 µM
same,zone of inhibition at 250 µg/disc,[19],1 mm
same,selectivity ratio,[14],> 4.4
CC(=O)OC[C@H]1O[C@@H](n2c(-c3cccs3)cc(-c3cccs3)c(C#N)c2=O)[C@H](OC(C)=O)[C@@H](OC(C)=O)[C@@H]1OC(C)=O,selectivity ratio,[1],> 2.5
same,zone of inhibition at 250 µg/disc,[15],0 mm
same,EC50,[3],> 32 µM
same,selectivity ratio,[16],1
same,EC50,[4],40 µM
same,zone of inhibition at 250 µg/disc,[20],8 mm
same,EC50,[5],> 60 µM
same,EC50,[7],> 100 µM
same,EC50,[8],> 100 µM
same,EC50,[9],32 µM
same,zone of inhibition at 250 µg/disc,[17],6 mm
same,EC50,[10],> 60 µM
same,selectivity ratio,[11],< 4
same,EC50,[12],> 100 µM
same,EC50,[13],> 3 µM
same,zone of inhibition at 250 µg/disc,[19],2 mm
same,selectivity ratio,[14],< 4
CC(C)c1ccc(-c2cc(-c3cccs3)n([C@@H]3O[C@H](CO)[C@@H](O)[C@H](O)[C@H]3O)c(=O)c2C#N)cc1,zone of inhibition at 250 µg/disc,[15],0 mm
same,zone of inhibition at 250 µg/disc,[20],7 mm
same,zone of inhibition at 250 µg/disc,[17],8 mm
same,zone of inhibition at 250 µg/disc,[19],10 mm
N#Cc1c(-c2cccs2)cc(-c2cccs2)n([C@@H]2O[C@H](CO)[C@@H](O)[C@H](O)[C@H]2O)c1=O,zone of inhibition at 250 µg/disc,[17],6 mm
same,zone of inhibition at 250 µg/disc,[19],2 mm
CC(=O)OC[C@H]1O[C@@H](n2c(-c3ccccn3)cc(-c3ccc(Cl)cc3)c(C#N)c2=O)[C@H](OC(C)=O)[C@@H](OC(C)=O)[C@H]1OC(C)=O,zone of inhibition at 250 µg/disc,[15],0 mm
same,zone of inhibition at 250 µg/disc,[20],7 mm
same,zone of inhibition at 250 µg/disc,[17],5 mm
CC(=O)OC[C@H]1O[C@@H](n2c(-c3cccs3)cc(-c3ccc(C(C)C)cc3)c(C#N)c2=O)[C@H](OC(C)=O)[C@@H](OC(C)=O)[C@H]1OC(C)=O,zone of inhibition at 250 µg/disc,[20],9 mm
same,zone of inhibition at 250 µg/disc,[17],6 mm
N#Cc1c(-c2ccc(Cl)cc2)cc(-c2ccccn2)n([C@@H]2O[C@H](CO)[C@H](O)[C@H](O)[C@H]2O)c1=O,zone of inhibition at 250 µg/disc,[15],0 mm
same,zone of inhibition at 250 µg/disc,[17],7 mm
same,zone of inhibition at 250 µg/disc,[19],2 mm
CC(C)c1ccc(-c2cc(-c3cccs3)n([C@@H]3O[C@H](CO)[C@H](O)[C@H](O)[C@H]3O)c(=O)c2C#N)cc1,zone of inhibition at 250 µg/disc,[15],5 mm
same,zone of inhibition at 250 µg/disc,[17],6 mm
same,zone of inhibition at 250 µg/disc,[19],3 mm
N#Cc1c(-c2cccs2)cc(-c2cccs2)n([C@@H]2O[C@H](CO)[C@H](O)[C@H](O)[C@H]2O)c1=O,zone of inhibition at 250 µg/disc,[15],0 mm
same,zone of inhibition at 250 µg/disc,[17],8 mm
same,zone of inhibition at 250 µg/disc,[19],4 mm
CC(=O)OCCCCOc1nc(-c2ccccn2)cc(-c2ccc(Cl)cc2)c1C#N,zone of inhibition at 250 µg/disc,[15],0 mm
same,zone of inhibition at 250 µg/disc,[20],9 mm
same,zone of inhibition at 250 µg/disc,[17],7 mm
same,zone of inhibition at 250 µg/disc,[19],3 mm
N#Cc1c(-c2ccc(Cl)cc2)cc(-c2ccccn2)nc1OCCCCO,zone of inhibition at 250 µg/disc,[15],0 mm
same,zone of inhibition at 250 µg/disc,[20],7 mm
same,zone of inhibition at 250 µg/disc,[17],5 mm
same,zone of inhibition at 250 µg/disc,[19],2 mm
CC(=O)OCCOCn1c(-c2cccs2)cc(-c2cccs2)c(C#N)c1=O,zone of inhibition at 250 µg/disc,[15],0 mm
same,zone of inhibition at 250 µg/disc,[20],8 mm
same,zone of inhibition at 250 µg/disc,[17],7 mm
same,zone of inhibition at 250 µg/disc,[19],10 mm
